Reference: ChEMBL document CHEMBL3804776, “Synthesis and Evaluation of Macrocyclic Peptide Aldehydes as Potent and Selective Inhibitors of the 20S Proteasome” (ACS Med Chem Lett, 2016)
Active and inactive are the calls of the source. The rule behind the calls is not given here. Residues, ends and D or L forms follow the SMILES beside them. *: point of attachment. Cbz = O=C(OCc1ccccc1)*

Columns and labels:
Cathepsin B [1] = target: T1, Cathepsin B (Homo sapiens, UniProt P07858); test: Inhibition of human liver cathepsin B using Cbz-RR-AMC as substrate by fluorometric assay
Oryctolagus cuniculus [2] = species on record: Oryctolagus cuniculus; test: Inhibition of PGPH-like activity of rabbit 20S proteasome using Cbz-LLE-AMC substrate at 100 uM incubated at 37 degC by fluorometric assay
How it was run: (§1)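 Fluorometric kinetic enzyme assay run at a single inhibitor concentration of 100 μM. The outcome was scored as whether inhibition occurred at that concentration.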

HeLa [3] = test: Inhibition of 26S proteasome in IL1beta-induced human HeLa cells assessed as phosphorylation of IkappaBalpha at 20 uM preincubated for 2 hrs followed by IL1beta stimulation by Western blot analysis; type: cell-based
How it was run: (§2)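 HeLa human cervix carcinoma cells were pretreated with compound at 20 μM for 2 h, then stimulated with IL-1β. Read-outs were Western blot for IκBα phosphorylation (S32/36) and IκBα degradation, with β-actin as loading control, and EMSA for NF-κB DNA binding.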

HeLa [4] = test: Inhibition of 26S proteasome in TNFalpha-induced human HeLa cells assessed as accumulation of phosphorylated IkappaBalpha at 300 nM to 20 uM preincubated for 2 hrs followed by TNFalpha stimulation by Western blot analysis; type: cell-based
How it was run: (§3)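 Dose-response in HeLa cells: compound at 0.1, 0.3, 1, 3, 10 and 20 μM before TNFα stimulation, with handling as in the single-dose experiment. Accumulation of phospho-IκBα (S32/36) was measured by Western blot with β-actin as loading control. NF-κB DNA binding was measured by EMSA.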

HeLa [5] = test: Inhibition of 26S proteasome in IL1beta-induced human HeLa cells assessed as reduction in NFkappaB-DNA binding at 20 uM preincubated for 2 hrs followed by IL1beta stimulation by EMSA; type: cell-based; how it was run: as §2
[6] = target: T2, Calpain-2 catalytic subunit (Homo sapiens, UniProt P17655); test: Inhibition of m-calpain (unknown origin) using Suc-LY-AMC as substrate by fluorometric assay
T2 sequence (P17655 whole entry): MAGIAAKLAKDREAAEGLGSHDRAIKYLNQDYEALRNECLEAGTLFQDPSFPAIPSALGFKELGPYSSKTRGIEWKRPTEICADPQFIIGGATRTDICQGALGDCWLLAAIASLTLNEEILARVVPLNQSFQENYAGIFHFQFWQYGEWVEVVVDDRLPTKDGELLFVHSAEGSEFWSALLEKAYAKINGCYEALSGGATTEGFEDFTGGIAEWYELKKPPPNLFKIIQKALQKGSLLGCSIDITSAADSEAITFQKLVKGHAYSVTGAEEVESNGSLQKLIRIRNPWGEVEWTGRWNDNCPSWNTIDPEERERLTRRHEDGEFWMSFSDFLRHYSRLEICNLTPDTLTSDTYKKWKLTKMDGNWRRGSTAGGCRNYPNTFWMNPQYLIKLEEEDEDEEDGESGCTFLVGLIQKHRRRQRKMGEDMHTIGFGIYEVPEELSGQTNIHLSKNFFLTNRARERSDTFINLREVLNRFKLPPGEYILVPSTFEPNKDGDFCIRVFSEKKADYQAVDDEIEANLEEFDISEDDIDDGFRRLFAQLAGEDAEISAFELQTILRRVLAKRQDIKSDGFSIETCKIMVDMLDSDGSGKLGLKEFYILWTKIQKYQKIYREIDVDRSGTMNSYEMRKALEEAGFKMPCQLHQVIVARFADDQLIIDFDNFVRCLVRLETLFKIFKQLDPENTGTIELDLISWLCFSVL

HeLa [7] = test: Inhibition of 26S proteasome in TNFalpha-induced human HeLa cells assessed as reduction in NFkappaB-DNA binding at 20 uM preincubated for 2 hrs followed by TNFalpha stimulation by EMSA; type: cell-based
How it was run: (§4)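 HeLa cells were preincubated for 2 h with 20 μM compound before TNFα stimulation. IκBα S32/36 phosphorylation and IκBα levels were assessed by Western blot (β-actin loading control). NF-κB DNA binding was measured by electrophoretic mobility shift assay.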

HeLa [8] = test: Inhibition of 26S proteasome in TNFalpha-induced human HeLa cells assessed as reduction in NFkappaB-DNA binding at 300 nM to 20 uM preincubated for 2 hrs followed by TNFalpha stimulation by EMSA; type: cell-based; how it was run: as §3
[9] = Selectivity ratio of Ki for m-calpain (unknown origin) to Ki for chymotrypsin-like activity of rabbit 20S proteasome
[10] = Inhibition of chymotrypsin-like activity of rabbit 20S proteasome using Suc-LLVY-AMC substrate incubated at 37 degC by fluorometric assay; parameters: species or system Oryctolagus cuniculus
HeLa [11] = test: Inhibition of 26S proteasome in IL1beta-induced human HeLa cells assessed as reduction in IkappaBalpha degradation at 20 uM preincubated for 2 hrs followed by IL1beta stimulation by Western blot analysis; type: cell-based; how it was run: as §2
HeLa [12] = test: Inhibition of 26S proteasome in TNFalpha-induced human HeLa cells assessed as reduction in IkappaBalpha degradation at 20 uM preincubated for 2 hrs followed by TNFalpha stimulation by Western blot analysis; type: cell-based; how it was run: as §4
Oryctolagus cuniculus [13] = species on record: Oryctolagus cuniculus; test: Inhibition of trypsin-like activity of rabbit 20S proteasome using Cbz-ARR-AMC substrate at 100 uM incubated at 37 degC by fluorometric assay; how it was run: as §1
[14] = Selectivity ratio of Ki for human liver cathepsin B to Ki for chymotrypsin-like activity of rabbit 20S proteasome
HeLa [15] = test: Inhibition of 26S proteasome in IL1beta-induced human HeLa cells assessed as reduction in IkappaBalpha degradation at 300 nM to 20 uM preincubated for 2 hrs followed by IL1beta stimulation
Homo sapiens = species on record: Homo sapiens; test: Inhibition of chymotrypsin (unknown origin) using Suc-LLVY-AMC as substrate at 100 uM by fluorometric assay; how it was run: as §1
HeLa [16] = test: Inhibition of 26S proteasome in TNFalpha-induced human HeLa cells assessed as phosphorylation of IkappaBalpha at 20 uM preincubated for 2 hrs followed by TNFalpha stimulation by Western blot analysis; type: cell-based; how it was run: as §4
[17] = Inhibition of trypsin-like activity of rabbit 20S proteasome using Cbz-ARR-AMC substrate incubated at 37 degC by fluorometric assay; parameters: species or system Oryctolagus cuniculus
[18] = Inhibition of PGPH-like activity of rabbit 20S proteasome using Cbz-LLE-AMC substrate incubated at 37 degC by fluorometric assay; parameters: species or system Oryctolagus cuniculus
Cathepsin B [19] = target: T1, Cathepsin B; test: Inhibition of human liver cathepsin B using Cbz-RR-AMC as substrate at 100 uM by fluorometric assay; how it was run: as §1
[20] = target: T3, Calpain-2 catalytic subunit (Homo sapiens) (UniProt P17655); test: Inhibition of m-calpain (unknown origin) using Suc-LY-AMC as substrate at 100 uM by fluorometric assay; how it was run: as §1
T3 sequence (whole entry): T2 sequence (P17655 whole entry)

SMILES	Ki (Cathepsin B [1]) [µM]	inhibition (Oryctolagus cuniculus [2])	inhibition (HeLa [3])	inhibition (HeLa [4])	inhibition (HeLa [5])	Ki [6] [µM]	inhibition (HeLa [7])	inhibition (HeLa [8])	Ratio Ki [9]	Ki [10] [µM]	inhibition (HeLa [11])	inhibition (HeLa [12])	inhibition (Oryctolagus cuniculus [13])	Ratio Ki [14]	inhibition (HeLa [15])	inhibition (Homo sapiens)	inhibition (HeLa [16])	inhibition (Cathepsin B [19])	inhibition [20]	other results
COc1ccc(C[C@@H]2NC(=O)[C@@H](NC(=O)OCc3ccccc3)Cc3ccc([N+](=O)[O-])c(c3)Oc3ccc(cc3)C[C@@H](C(=O)N[C@H](C=O)CC(C)C)NC2=O)cc1	30.3	inactive	Active	Active	Active	2.98	Active	Active	55	0.0545	Active	Active	inactive	550	Active	inactive	Active			
COc1ccc(C[C@H](NC(=O)[C@H](Cc2ccccc2)NC(=O)OCc2ccccc2)C(=O)N[C@@H](Cc2ccccc2)C(=O)N[C@H](C=O)CC(C)C)cc1 (Cbz-FY(Me)FL-aldehyde)	2.29					1.71			61	0.028				80		inactive				
CC(C)C[C@@H](C=O)NC(=O)[C@@H]1Cc2ccc(cc2)Oc2cc(ccc2[N+](=O)[O-])C[C@H](NC(=O)OCc2ccccc2)C(=O)N[C@@H](CC(C)C)C(=O)N1	3.05	inactive	Active	Active	Active	2.03	Active	Active	8	0.241	Active	Active			Active	inactive	Active			Ki [17]: 8.04 µM
CC(C)C[C@@H](C=O)NC(=O)[C@H](CC(C)C)NC(=O)[C@H](CC(C)C)NC(=O)OCc1ccccc1 [MG-132] (Cbz-Leu-Leu-Leu-aldehyde)	0.23		Active	Active	Active	0.653	Active	Active	10	0.0635	Active	Active	inactive	4	Active	inactive	Active			Ki [18]: 3.7 µM
CC(C)C[C@H](NC(=O)[C@H](CCc1ccccc1)NC(=O)CN1CCOCC1)C(=O)N[C@@H](Cc1ccccc1)C(=O)N[C@@H](CC(C)C)C(=O)[C@@]1(C)CO1 [CARFILZOMIB]										0.0255						inactive		inactive	inactive	
CC(C)C[C@H](NC(=O)[C@H](Cc1ccccc1)NC(=O)c1cnccn1)B(O)O [BORTEZOMIB]										0.024						inactive		inactive	inactive	
